Test results as given in article PMC2921709 (ChemMedChem, 2010).
Read-outs that look alike come from different tables or passages of the source.

Key:
[1] = test system: HL-60; assay: MTT growth inhibition, HL-60 promyelocytic leukemia cells; format: cell-based, human; conditions: read-out: GI50 HL-60
Summary of the method: (§1)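 Cells seeded at 8 × 10^3 per well in 96-well plates and held 18 h at 37 °C, 5% CO2. Medium then replaced with test compound in complete medium at various concentrations for 72 h continuous exposure. Viability read by MTT. GI50 is the concentration giving 50% proliferation inhibition, from dose–response curves; mean ± SE of ≥3 independent experiments. Media: leukemia lines in RPMI-1640; solid-tumour lines in DMEM with penicillin G 115 U mL−1, streptomycin and 10% FBS.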

[2] = test system: HeLa; assay: MTT growth inhibition, HeLa cervix carcinoma cells; format: cell-based, human; conditions: read-out: GI50 HeLa
Summary of the method: as §1

[3] = test system: K562; assay: MTT growth inhibition, K562 chronic myelogenous leukemia cells; format: cell-based, human; conditions: read-out: GI50 K562
Summary of the method: as §1

[4] = test system: Hep G2; assay: MTT growth inhibition, HepG2 hepatoma cells; format: cell-based, human; conditions: read-out: GI50 Hep G2
Summary of the method: as §1

[5] = test system: ML2; assay: MTT growth inhibition, ML-2 myeloid leukemia cells; format: cell-based, human; conditions: read-out: GI50 ML2
Summary of the method: as §1

[6] = test system: HT-29; assay: MTT growth inhibition, HT-29 colon adenocarcinoma cells; format: cell-based, human; conditions: read-out: GI50 HT-29
Summary of the method: as §1

[7] = test system: ARO; assay: MTT growth inhibition, ARO anaplastic thyroid cells; format: cell-based, human; conditions: read-out: GI50 ARO
Summary of the method: as §1

[8] = test system: panel of human tumor cell lines; assay: MTT growth inhibition, whole panel of human tumor cell lines; format: cell-based; conditions: 72 h, read-out: GI50, all cell lines tested
Summary of the method: as §1

[9] = test system: Jurkat cells; assay: Mitochondrial ROS production; format: cell-based, human; conditions: 24 and 48 h
Summary of the method: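 Jurkat cells treated with test compound for 24 or 48 h, pelleted, then loaded in HBSS with hydroethidine (HE) or H2-DCFDA for 30 min at 37 °C. Cells re-pelleted into HBSS and read by flow cytometry: 488 nm excitation, emission 585 nm (HE) and 530 nm (DCF). Fluorescence intensity given as % of untreated control; mean ± SEM, three independent experiments.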

[10] = test system: Jurkat cells; assay: Annexin V-FITC/PI apoptosis assay; format: cell-based, human; conditions: 24 h treatment
Summary of the method: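 Jurkat cells exposed to test compound at various concentrations for 24 or 48 h, then harvested. Co-labelled with annexin V–FITC and PI and analysed by flow cytometry (excitation 488 nm; emission 525 and 585 nm). Reported as mean percentage of annexin-V-positive cells ± SEM, three independent experiments.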

[11] = test system: leukemia cells; assay: MTT growth inhibition, leukemia cell lines; format: cell-based, human; conditions: 72 h
Summary of the method: as §1

[12] = test system: IGROV; assay: MTT growth inhibition, IGROV ovarian cancer cells; format: cell-based, human; conditions: read-out: GI50 IGROV
Summary of the method: as §1

[13] = test system: Bovine brain tubulin (colchicine site); assay: Inhibition of [3H]colchicine binding to tubulin; conditions: tubulin 1 μM, [3H]colchicine 5 μM
[14] = test system: RS 4;11; assay: MTT growth inhibition, RS 4; format: cell-based, human; conditions: read-out: GI50 RS 4;11
Summary of the method: as §1

[15] = test system: Bovine brain tubulin; assay: Inhibition of tubulin polymerization; format: biochemical; conditions: for IC50: read-out: Tubulin Assembly IC50, tubulin 10 μM, 20 min incubation, ± SD
[16] = test system: solid tumor cells; assay: MTT growth inhibition, solid tumor cell lines; format: cell-based; conditions: Homo sapiens, 72 h, read-out: GI50, solid tumor cells
Summary of the method: as §1

[17] = test system: Bcl-2 in Jurkat cells; assay: Flow cytometric analysis of Bcl-2 expression; format: cell-based, human; conditions: 24 and 48 h, flow cytometry
Summary of the method: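 Jurkat cells incubated with test compound for 24 and 48 h, then pelleted and permeabilised with a Fix&Perm kit. Labelled with FITC-conjugated anti-Bcl-2 monoclonal antibody, washed and analysed by flow cytometry. Mean ± SEM of two independent experiments.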

[18] = test system: caspase-3 in Jurkat cells; assay: Caspase-3 activation by flow cytometry; format: cell-based, human; conditions: time- and concentration-dependent
[19] = test system: Jurkat; assay: MTT growth inhibition, Jurkat T-leukemia cells; format: cell-based, human; conditions: read-out: GI50 Jurkat
Summary of the method: as §1

[20] = test system: MCF-7; assay: MTT growth inhibition, MCF-7 breast adenocarcinoma cells; format: cell-based, human; conditions: read-out: GI50 MCF-7
Summary of the method: as §1

[21] = test system: Jurkat cells; assay: Flow cytometric cell-cycle analysis; format: cell-based, human; conditions: for effect on cell-cycle progression (G2/M arrest, in words): 24 h treatment
Summary of the method: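 Jurkat cells in exponential growth, 5 × 10^5 per sample, exposed to test compound at various concentrations for 24 h. Cells fixed in ice-cold 70% ethanol, treated with lysis buffer containing RNase A and 0.1% Triton X-100, then stained with PI. DNA content measured by flow cytometry and phases assigned from DNA histograms. Mean ± SEM of two independent experiments.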

[22] = test system: Jurkat cells; assay: Mitochondrial membrane potential; format: cell-based, human; conditions: 0.5 and 0.1 μM, 24 and 48 h
Summary of the method: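 After treatment, Jurkat cells were pelleted and resuspended in HBSS containing JC-1, then kept 10 min at 37 °C. They were spun again, taken up in HBSS and read by flow cytometry. Polarised mitochondria give red JC-1 aggregates (590 nm); depolarisation gives green monomers (530 nm).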

[23] = Homo sapiens, Thyroid cell, 72 h

Row | Structure (SMILES) | GI50 ([1]; Homo sapiens, HL-60, 72 h) [µM] | GI50 ([2]; Homo sapiens, HeLa, 72 h) [µM] | GI50 ([3]; Homo sapiens, K562, 72 h) [µM] | GI50 ([4]; Homo sapiens, HepG2, 72 h) [µM] | GI50 ([5]; Homo sapiens, ML-2, 72 h) [µM] | GI50 ([6]; Homo sapiens, HT-29, 72 h) [µM] | GI50 ([12]; Homo sapiens, IGROV, 72 h) [µM] | IC50 [15] [µM] | GI50 ([19]; Homo sapiens, Jurkat, 72 h) [µM] | GI50 ([20]; Homo sapiens, MCF7, 72 h) [µM] | GI50 ([1]; 72 h exposure, MTT, mean ± SE) [µM] | GI50 ([2]; 72 h exposure, MTT, mean ± SE) [µM] | GI50 ([3]; 72 h exposure, MTT, mean ± SE) [µM] | GI50 ([4]; 72 h exposure, MTT, mean ± SE) [µM] | GI50 ([5]; 72 h exposure, MTT, mean ± SE) [µM] | GI50 ([6]; 72 h exposure, MTT, mean ± SE) [µM] | GI50 [7, 23] [µM] | induction of apoptotic (annexin-V-positive) cells, in words [10] | GI50 ([14]; Homo sapiens, RS4-11, 72 h) [µM] | effect on cell-cycle progression (G2/M arrest, in words) [21] | further results
1 | COc1cc(Cn2ccc3c4c(=O)cc(-c5ccccc5)[nH]c4ccc32)cc(OC)c1OC [Compound 12, 7-Phenyl-3-(3,4,5-trimethoxybenzyl)-3H-pyrrolo[3,2-f]quinolin-9(6H)-one] | 0.002 ± 0.0001 | 0.4 ± 0.05 | 0.03 ± 0.007 | 0.95 ± 0.15 | 0.01 ± 0.002 | 0.45 ± 0.1 | 0.85 ± 0.2 | 1.4 ± 0.2 | 0.003 ± 0.0001 | 1.4 ± 0.5 | – | – | – | – | – | – | 0.58 ± 0.15 | remarkable induction of apoptotic cells | 0.001 ± 0.0001 | clear G2/M arrest pattern in a concentration-dependent manner | ROS production (HE, H2-DCFDA), in words [9]: induced the production of ROS relative to control cells; GI50 ([11]; Homo sapiens, read-out: GI50, leukemia cells): 0.0005 to 0.01 µM; Colchicine Binding Inhibition [%], 5 μM ([13]; compound 5 μM): 30 ± 4%; Colchicine Binding Inhibition [%], 50 μM ([13]; compound 50 μM): 56 ± 2%; GI50 [16]: 0.4 to 1.4 µM; Bcl-2 expression, in words [17]: decrease Bcl-2 expression; caspase-3 activation, in words [18]: activate caspase-3; arrest in G2/M phase (cell population) ([21]; 24 h, 0.25 μM, control 9.4 %): 65%; percentage of cells with low ΔΨmt (JC-1), in words [22]: significant increase in the percentage of cells with low ΔΨmt
2 | CCn1cc(C(N)=O)c2c3c(=O)cc(-c4ccccc4)[nH]c3ccc21 [Compound 22, 3-Ethyl-9-oxo-7-phenyl-6,9-dihydro-3H-pyrrolo[3,2-f]quinoline-1-caboxamide] | – | – | – | – | – | – | – | > 40 | – | – | 0.32 ± 0.03 | > 50 | 1.7 ± 0.5 | > 50 | 0.09 ± 0.02 | > 50 | – | lower efficacy | – | only induced G2/M arrest at yet higher concentrations | activity in the leukemia lines (concentration level, in words) ([11]; MTT): sub-micromolar; GI50 ([12]; 72 h exposure, MTT, mean ± SE): > 50 µM; GI50 ([14]; 72 h exposure, MTT, mean ± SE): 0.03 ± 0.002 µM; inhibition of tubulin assembly at the highest concentration ([15]; compound 40 μM): less than 50%; GI50 ([19]; 72 h exposure, MTT, mean ± SE): 0.05 ± 0.006 µM; GI50 ([7]; 72 h exposure, MTT, mean ± SE): > 50 µM; GI50 ([20]; 72 h exposure, MTT, mean ± SE): > 50 µM
3 | CCn1cc(C)c2c3c(=O)cc(-c4ccccc4)[nH]c3ccc21 [Compound 17, 3-Ethyl-1-methyl-7-phenyl-3H-pyrrolo[3,2-f]quinolin-9(6H)-one] | 17.5 ± 2.3 | 4.5 ± 0.8 | 27.3 ± 0.34 | 5.8 ± 1.1 | 14.4 ± 2.3 | > 50 | > 50 | – | 8 ± 1.2 | > 50 | – | – | – | – | – | – | > 50 | – | 6.5 ± 1 | – | –

Further lines, with some results ahead:

Row | GI50 ([1]; Homo sapiens, HL-60, 72 h) [µM] | GI50 ([2]; Homo sapiens, HeLa, 72 h) [µM] | GI50 ([3]; Homo sapiens, K562, 72 h) [µM] | GI50 ([4]; Homo sapiens, HepG2, 72 h) [µM] | GI50 ([5]; Homo sapiens, ML-2, 72 h) [µM] | GI50 ([6]; Homo sapiens, HT-29, 72 h) [µM] | GI50 ([12]; Homo sapiens, IGROV, 72 h) [µM] | IC50 [15] [µM] | GI50 ([19]; Homo sapiens, Jurkat, 72 h) [µM] | GI50 ([20]; Homo sapiens, MCF7, 72 h) [µM] | GI50 ([1]; 72 h exposure, MTT, mean ± SE) [µM] | GI50 ([2]; 72 h exposure, MTT, mean ± SE) [µM] | GI50 ([3]; 72 h exposure, MTT, mean ± SE) [µM] | GI50 ([4]; 72 h exposure, MTT, mean ± SE) [µM] | GI50 ([5]; 72 h exposure, MTT, mean ± SE) [µM] | GI50 ([6]; 72 h exposure, MTT, mean ± SE) [µM] | Structure (SMILES) | GI50 [7, 23] [µM] | induction of apoptotic (annexin-V-positive) cells, in words [10] | GI50 ([14]; Homo sapiens, RS4-11, 72 h) [µM] | effect on cell-cycle progression (G2/M arrest, in words) [21] | further results
4 | > 50 | > 50 | > 50 | > 50 | > 50 | > 50 | – | – | – | – | – | – | – | – | – | – | CCn1ccc2c3c(=O)c(-c4ccccc4)c[nH]c3ccc21 [Compound 34, 3-Ethyl-8-phenyl-3H-pyrrolo[3,2-f]quinolin-9(6H)-one] | > 50 | – | – | – | GI50 [8]: > 50 µM
5 | – | – | – | – | – | – | – | – | – | – | > 50 | > 50 | > 50 | > 50 | > 50 | > 50 | O=c1c(-c2ccccc2)c[nH]c2ccc3c(ccn3CC3CC3)c12 [Compound 35] | – | – | – | – | GI50 ([7]; 72 h exposure, MTT, mean ± SE): > 50 µM
6 | > 50 | > 50 | > 50 | > 50 | > 50 | > 50 | – | – | – | – | – | – | – | – | – | – | CCn1ccc2c3c(=O)c(-c4cccc(OC)c4)c[nH]c3ccc21 [Compound 36, 3-Ethyl-8-(3-methoxyphenyl)-3H-pyrrolo[3,2-f]quinolin-9(6H)-one] | > 50 | – | – | – | –
